Measurements taken from publication PMC10866054 (Journal of Enzyme Inhibition and Medicinal Chemistry, 2024).

Key:
MDA-MB-231 = experiment: MTT cytotoxicity, MDA-MB-231; assay type: cell-based; conditions: Homo sapiens, MDA-MB-231, read-out: Cytotoxic activity IC50, MDA-MB-231
HCT-116 = experiment: MTT cytotoxicity, HCT-116; assay type: cell-based; conditions: Homo sapiens, HCT-116, read-out: Cytotoxic activity IC50, HCT-116
HEPG-2 = experiment: MTT cytotoxicity, HEPG-2; assay type: cell-based, human; conditions: for IC50: Homo sapiens, HepG2, read-out: Cytotoxic activity IC50, HEPG-2
[1] = MTT cytotoxicity, normal prostate epithelial cells; assay type: cell-based; conditions: human, HPrEC normal primary prostate epithelial cells
PC-3 = experiment: MTT cytotoxicity, PC-3; assay type: cell-based, human; conditions: for fold superior to IC50 of the erlotinib, PC-3: PC-3 cell line, vs erlotinib; for IC50: read-out: Cytotoxic activity IC50, PC-3, MTT, mean ± SD of three experiments
PI3Kβ (p110β/p85α) = PI3Kβ (p110β/p85α) (Homo sapiens, UniProt P42338); experiment: PI3Kβ Assay Kit; assay type: biochemical
PI3Kδ = PI3Kδ (Homo sapiens, UniProt O00329); experiment: PI3K isoform ELISA kit, PI3Kδ; assay type: biochemical
EGFR = EGFR (Homo sapiens, UniProt P00533); experiment: EGFR Kinase Assay Kit; assay type: biochemical
PI3Kα = PI3Kα (Homo sapiens, UniProt P42336); experiment: PI3K isoform ELISA kit, PI3Kα; assay type: biochemical; conditions: mean ± SD of three experiments
PI3Kγ = PI3Kγ (Homo sapiens, UniProt P48736); experiment: PI3K isoform ELISA kit, PI3Kγ; assay type: biochemical
AKT = experiment: RT-qPCR gene expression of AKT in PC-3 cells; assay type: cell-based, human; conditions: PC-3 cells treated at IC50 3.56 µM, compared to untreated cells
Method in brief: (§1)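 Control and treated cells (1×10^5) were trypsinised, spun at 5000 rpm and washed in PBS. Total RNA was isolated and cDNA synthesised. Gene-specific mRNA was measured by qPCR with IDT-designed primers, with a GAPDH primer pair included. Expression was given relative to untreated control cells.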

m-TOR = experiment: RT-qPCR gene expression of m-TOR in PC-3 cells; assay type: cell-based, human; conditions: PC-3 cells treated at IC50 3.56 µM, compared to untreated cells
Method in brief: as §1

P53 = experiment: RT-qPCR gene expression of P53 in PC-3 cells; assay type: cell-based, human; conditions: PC-3 cells treated at IC50, vs untreated PC-3
Method in brief: as §1

BAX = experiment: RT-qPCR gene expression of BAX in PC-3 cells; assay type: cell-based, human; conditions: PC-3 cells treated at IC50, vs untreated PC-3
Method in brief: as §1

BCl-2 = experiment: RT-qPCR gene expression of BCl-2 in PC-3 cells; assay type: cell-based, human; conditions: PC-3 cells treated at IC50, vs untreated PC-3
Method in brief: as §1

caspase 3 = experiment: RT-qPCR gene expression of caspase 3 in PC-3 cells; assay type: cell-based, human; conditions: PC-3 cells treated at IC50, vs untreated PC-3
Method in brief: as §1

caspase 8 = experiment: RT-qPCR gene expression of caspase 8 in PC-3 cells; assay type: cell-based, human; conditions: PC-3 cells treated at IC50, vs untreated PC-3
Method in brief: as §1

PC-3 cells [2] = experiment: Cell cycle analysis; assay type: cell-based, human; conditions: compound at IC50, 24 h
PC-3 cells [3] = experiment: Annexin V/propidium iodide staining for apoptosis; assay type: cell-based, human

PI3Kβ (p110β/p85α), sequence (P42338 whole entry, canonical isoform): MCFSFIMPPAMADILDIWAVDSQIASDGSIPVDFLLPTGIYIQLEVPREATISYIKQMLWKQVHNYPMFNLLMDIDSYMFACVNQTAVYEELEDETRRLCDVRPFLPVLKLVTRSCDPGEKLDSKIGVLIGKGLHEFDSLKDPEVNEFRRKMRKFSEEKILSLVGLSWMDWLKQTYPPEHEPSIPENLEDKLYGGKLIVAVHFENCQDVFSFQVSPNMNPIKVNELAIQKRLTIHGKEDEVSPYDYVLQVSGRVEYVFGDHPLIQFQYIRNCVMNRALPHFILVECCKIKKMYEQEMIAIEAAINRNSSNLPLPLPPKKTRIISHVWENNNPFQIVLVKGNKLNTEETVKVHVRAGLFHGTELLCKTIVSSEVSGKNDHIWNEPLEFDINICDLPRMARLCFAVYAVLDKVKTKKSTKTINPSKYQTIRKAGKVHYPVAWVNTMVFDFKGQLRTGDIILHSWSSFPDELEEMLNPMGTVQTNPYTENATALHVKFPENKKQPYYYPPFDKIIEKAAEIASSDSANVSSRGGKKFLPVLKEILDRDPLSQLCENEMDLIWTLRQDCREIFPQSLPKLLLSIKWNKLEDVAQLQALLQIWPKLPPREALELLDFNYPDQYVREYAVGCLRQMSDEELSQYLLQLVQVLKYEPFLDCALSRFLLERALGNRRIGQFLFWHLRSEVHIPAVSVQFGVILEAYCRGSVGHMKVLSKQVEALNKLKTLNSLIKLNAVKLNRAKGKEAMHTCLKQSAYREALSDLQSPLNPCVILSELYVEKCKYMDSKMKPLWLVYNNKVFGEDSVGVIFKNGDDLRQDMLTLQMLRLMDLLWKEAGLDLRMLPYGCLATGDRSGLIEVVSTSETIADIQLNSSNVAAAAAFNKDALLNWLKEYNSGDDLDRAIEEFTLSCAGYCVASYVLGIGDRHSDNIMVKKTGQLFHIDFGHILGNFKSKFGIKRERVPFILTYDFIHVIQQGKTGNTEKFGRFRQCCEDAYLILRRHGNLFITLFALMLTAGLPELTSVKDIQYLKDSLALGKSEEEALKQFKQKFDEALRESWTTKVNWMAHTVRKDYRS
PI3Kβ (p110β/p85α), sequence (P27986 whole entry partner, canonical isoform): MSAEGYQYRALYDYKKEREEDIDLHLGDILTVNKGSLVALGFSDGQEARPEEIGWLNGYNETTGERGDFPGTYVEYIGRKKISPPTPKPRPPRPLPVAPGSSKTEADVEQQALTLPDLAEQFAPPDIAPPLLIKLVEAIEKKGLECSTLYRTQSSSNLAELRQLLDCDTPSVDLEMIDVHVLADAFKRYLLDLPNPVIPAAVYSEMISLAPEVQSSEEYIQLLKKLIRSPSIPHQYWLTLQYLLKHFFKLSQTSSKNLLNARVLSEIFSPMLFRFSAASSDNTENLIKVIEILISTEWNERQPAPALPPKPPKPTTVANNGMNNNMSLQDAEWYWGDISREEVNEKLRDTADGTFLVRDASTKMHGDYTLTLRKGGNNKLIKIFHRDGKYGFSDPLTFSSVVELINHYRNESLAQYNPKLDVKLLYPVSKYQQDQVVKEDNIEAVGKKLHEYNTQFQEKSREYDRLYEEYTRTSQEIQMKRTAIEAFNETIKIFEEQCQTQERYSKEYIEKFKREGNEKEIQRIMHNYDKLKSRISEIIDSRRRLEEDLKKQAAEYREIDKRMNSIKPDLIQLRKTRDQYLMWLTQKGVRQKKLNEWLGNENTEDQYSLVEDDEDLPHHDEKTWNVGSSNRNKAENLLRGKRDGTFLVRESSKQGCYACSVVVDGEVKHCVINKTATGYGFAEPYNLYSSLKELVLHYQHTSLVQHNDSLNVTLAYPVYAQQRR
PI3Kδ, sequence (O00329 whole entry, canonical isoform): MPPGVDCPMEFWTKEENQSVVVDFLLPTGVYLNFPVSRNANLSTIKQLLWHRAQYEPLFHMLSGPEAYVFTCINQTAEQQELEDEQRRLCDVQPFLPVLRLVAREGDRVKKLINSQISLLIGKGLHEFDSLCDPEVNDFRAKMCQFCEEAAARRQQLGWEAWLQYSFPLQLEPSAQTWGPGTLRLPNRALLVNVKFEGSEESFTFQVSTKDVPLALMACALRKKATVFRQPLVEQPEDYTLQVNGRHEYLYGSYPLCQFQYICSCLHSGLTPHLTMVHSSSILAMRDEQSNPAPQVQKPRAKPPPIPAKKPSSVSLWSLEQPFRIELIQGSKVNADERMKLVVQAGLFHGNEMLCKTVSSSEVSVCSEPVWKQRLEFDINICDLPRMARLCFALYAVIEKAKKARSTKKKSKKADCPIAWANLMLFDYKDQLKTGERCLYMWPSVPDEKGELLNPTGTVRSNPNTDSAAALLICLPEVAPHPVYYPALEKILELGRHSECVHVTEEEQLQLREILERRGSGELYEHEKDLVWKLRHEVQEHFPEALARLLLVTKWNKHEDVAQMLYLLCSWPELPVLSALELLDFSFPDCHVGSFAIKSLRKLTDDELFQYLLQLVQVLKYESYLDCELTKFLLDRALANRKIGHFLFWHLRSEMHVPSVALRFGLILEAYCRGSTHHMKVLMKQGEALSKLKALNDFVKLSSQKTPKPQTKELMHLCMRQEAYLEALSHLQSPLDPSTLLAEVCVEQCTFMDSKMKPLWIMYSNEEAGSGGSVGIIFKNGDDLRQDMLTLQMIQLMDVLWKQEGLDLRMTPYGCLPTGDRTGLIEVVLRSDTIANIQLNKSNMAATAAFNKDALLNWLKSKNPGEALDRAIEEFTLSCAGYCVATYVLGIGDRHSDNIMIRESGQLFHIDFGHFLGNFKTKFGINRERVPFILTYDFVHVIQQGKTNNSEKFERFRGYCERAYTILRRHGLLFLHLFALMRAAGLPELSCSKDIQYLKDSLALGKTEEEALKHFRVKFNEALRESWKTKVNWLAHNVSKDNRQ
PI3Kδ, sequence (P27986 whole entry partner, canonical isoform): as the sequence (P27986 whole entry partner, canonical isoform) above
EGFR, sequence (P00533 25-1210): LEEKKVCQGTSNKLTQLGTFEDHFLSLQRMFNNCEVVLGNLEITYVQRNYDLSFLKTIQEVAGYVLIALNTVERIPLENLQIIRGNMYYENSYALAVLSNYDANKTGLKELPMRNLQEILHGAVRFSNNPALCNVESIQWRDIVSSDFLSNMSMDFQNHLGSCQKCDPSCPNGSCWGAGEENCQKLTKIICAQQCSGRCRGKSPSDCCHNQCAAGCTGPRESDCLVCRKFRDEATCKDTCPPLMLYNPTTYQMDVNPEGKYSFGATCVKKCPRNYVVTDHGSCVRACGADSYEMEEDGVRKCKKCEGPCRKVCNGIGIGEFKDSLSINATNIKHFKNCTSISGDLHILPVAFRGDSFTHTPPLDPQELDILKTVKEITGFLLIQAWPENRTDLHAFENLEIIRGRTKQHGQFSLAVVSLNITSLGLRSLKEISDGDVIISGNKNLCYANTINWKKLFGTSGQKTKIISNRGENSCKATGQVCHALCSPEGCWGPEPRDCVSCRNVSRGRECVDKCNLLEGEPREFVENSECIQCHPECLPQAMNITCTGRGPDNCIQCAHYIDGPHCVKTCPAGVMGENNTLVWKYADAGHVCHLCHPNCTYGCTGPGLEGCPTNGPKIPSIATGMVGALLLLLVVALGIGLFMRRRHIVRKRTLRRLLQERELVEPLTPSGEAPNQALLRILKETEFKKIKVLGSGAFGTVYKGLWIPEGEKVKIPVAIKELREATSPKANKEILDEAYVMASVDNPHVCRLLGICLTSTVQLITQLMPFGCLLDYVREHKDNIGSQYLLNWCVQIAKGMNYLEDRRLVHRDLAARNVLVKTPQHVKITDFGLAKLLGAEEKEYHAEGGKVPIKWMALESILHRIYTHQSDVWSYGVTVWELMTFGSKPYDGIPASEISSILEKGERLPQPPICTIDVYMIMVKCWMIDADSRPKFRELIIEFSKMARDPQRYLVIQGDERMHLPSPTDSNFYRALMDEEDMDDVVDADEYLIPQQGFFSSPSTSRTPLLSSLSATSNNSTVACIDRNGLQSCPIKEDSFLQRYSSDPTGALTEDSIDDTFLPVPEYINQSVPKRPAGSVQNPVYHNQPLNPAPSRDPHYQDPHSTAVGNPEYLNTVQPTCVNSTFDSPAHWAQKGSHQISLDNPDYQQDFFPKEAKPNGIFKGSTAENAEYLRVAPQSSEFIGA

**Q.** With `C=CCNC(=S)NNC(=O)COc1ccc2c(C)c(CC)c(=O)oc2c1C` [Compound 6b, N-Allyl-2-(2-((3-ethyl-4,8-dimethyl-2-oxo-2H-chromen-7-yl)oxy)acetyl)hydrazine-1-carbothioamide] as the compound, how does the IC50 (MDA-MB-231) read?
**A.** Its IC50 is greater than 50 µM.

**Q.** For `C#Cc1cccc(Nc2ncnc3cc(OCCOC)c(OCCOC)cc23)c1` [Erlotinib, erlotinib, reference compound], which IC50 (MDA-MB-231) is on record?
**A.** The IC50 was 11.1 ± 1.11 µM.

**Q.** And the IC50 (HCT-116)?
**A.** The IC50 was 17.8 ± 1.15 µM.

**Q.** And the IC50 (HEPG-2)?
**A.** Its IC50 is 22.1 ± 0.46 µM.

**Q.** And the IC50 [1]?
**A.** The IC50 was 63.5 ± 5.56 µM.

**Q.** With `CCCOc1ccc2c(C)c(CC)c(=O)oc2c1C` [Compound 9b, 3-Ethyl-4,8-dimethyl-7-propoxy-2H-chromen-2-one] as the compound, how does the IC50 (MDA-MB-231) read?
**A.** The IC50 was greater than 50 µM.

**Q.** With `CCc1c(C)c2ccc(OCC(=O)NN=Cc3ccc([N+](=O)[O-])cc3)cc2oc1=O` [Compound 4a, 2-((3-Ethyl-4-methyl-2-oxo-2H-chromen-7-yl)oxy)-N'-(4-nitrobenzylidene) acetohydrazide] as the compound, how does the IC50 (MDA-MB-231) read?
**A.** Its IC50 is 23.6 ± 0.36 µM.

**Q.** And the “fold superior to IC50 of the erlotinib, PC-3” value (“fold superior to IC50” below) (PC-3)?
**A.** Its value is 1.2 fold.

**Q.** And the IC50 (PI3Kβ (p110β/p85α))?
**A.** The IC50 was 0.792 µM.

**Q.** With `CCNC(=S)NNC(=O)COc1ccc2c(C)c(CC)c(=O)oc2c1C` [Compound 6a, N-Ethyl-2-(2-((3-ethyl-4,8-dimethyl-2-oxo-2H-chromen-7-yl)oxy)acetyl)hydrazine-1-carbothioamide] as the compound, how does the IC50 (MDA-MB-231) read?
**A.** The IC50 was greater than 50 µM.

**Q.** For `Cc1c(Cc2ccccc2)c(=O)oc2c(C)c(OCC(=O)NN=Cc3ccco3)ccc12` [Compound 4b, 2-((3-Benzyl-4,8-dimethyl-2-oxo-2H-chromen-7-yl)oxy)-N'-(furan-2-ylmethylene)acetohydrazide], which IC50 (MDA-MB-231) is on record?
**A.** Its IC50 is 11.8 ± 0.98 µM.

**Q.** What about the “fold superior to IC50” value (PC-3) of the same compound?
**A.** Its value is 1.36 fold.

**Q.** With `CCOc1ccc2c(C)c(CC)c(=O)oc2c1C` [Compound 9a, 7-Ethoxy-3-ethyl-4,8-dimethyl-2H-chromen-2-one] as the compound, how does the IC50 (MDA-MB-231) read?
**A.** Its IC50 is greater than 50 µM.

**Q.** Which IC50 (MDA-MB-231) does the source give for `Cc1c(Cc2ccccc2)c(=O)oc2c(C)c(OCC(=O)NN=Cc3ccc([N+](=O)[O-])cc3)ccc12` [Compound 4e, 2-((3-Benzyl-4,8-dimethyl-2-oxo-2H-chromen-7-yl)oxy)-N'-(4-nitrobenzylidene)acetohydrazide] here?
**A.** The IC50 was 24.3 ± 2.28 µM.

**Q.** And the IC50 (PC-3)?
**A.** The IC50 was 23.1 ± 1.2 µM.

**Q.** And the IC50 (PI3Kβ (p110β/p85α))?
**A.** Its IC50 is 0.992 µM.

**Q.** Which IC50 (PI3Kδ) does the source give for `O=c1cc(N2CCOCC2)oc2c(-c3ccccc3)cccc12` [LY294002, reference compound] here?
**A.** The IC50 was 7.42 ± 0.36 µM.

**Q.** For `Cc1c(Cc2ccccc2)c(=O)oc2c(C)c(OCC(=O)NN=Cc3ccccc3)ccc12` [Compound 4c, 2-((3-Benzyl-4,8-dimethyl-2-oxo-2H-chromen-7-yl)oxy)-N'-benzylideneacetohydrazide], which IC50 (MDA-MB-231) is on record?
**A.** Its IC50 is 8.5 ± 0.85 µM.

**Q.** For `CCc1c(C)c2ccc(OCC=Cc3ccccc3)c(C)c2oc1=O` [Compound 9e, 7-(Cinnamyloxy)-3-ethyl-4,8-dimethyl-2H-chromen-2-one], which IC50 (MDA-MB-231) is on record?
**A.** Its IC50 is greater than 50 µM.

**Q.** For `CC(=NNC(=O)COc1ccc2c(C)c(Cc3ccccc3)c(=O)oc2c1C)c1ccc(Br)cc1` [Compound 5, 2-((3-benzyl-4,8-dimethyl-2-oxo-2H-chromen-7-yl)oxy)-N'-(1-(4-bromophenyl)ethylidene)acetohydrazide], which IC50 (MDA-MB-231) is on record?
**A.** Its IC50 is 46.3 ± 2.7 µM.

**Q.** What about the “fold superior to IC50” value (PC-3) of the same compound?
**A.** Its value is 3.45 fold.

**Q.** And the IC50 (HCT-116)?
**A.** The IC50 was 19.8 ± 0.55 µM.

**Q.** What about the “cytotoxic activity times higher than erlotinib, HEPG-2” value (HEPG-2; HEPG-2 cell line, vs erlotinib) of the same compound?
**A.** Its value is 1.5 times.

**Q.** What about the IC50 (HEPG-2) of the same compound?
**A.** Its IC50 is 14.2 ± 1.2 µM.

**Q.** What about the IC50 [1] of the same compound?
**A.** Its IC50 is 95.5 ± 1.3 µM.

**Q.** What about the IC50 (EGFR) of the same compound?
**A.** The IC50 was 0.181 µM.

**Q.** What about the IC50 (PI3Kβ (p110β/p85α)) of the same compound?
**A.** Its IC50 is 0.261 µM.

**Q.** And the “PI3Kβ inhibitory activity relative to LY294002” value (PI3Kβ (p110β/p85α); vs LY294002 as reference PI3Kβ inhibitor)?
**A.** The value was “twofold”.

**Q.** And the IC50 (PI3Kα)?
**A.** Its IC50 is 2.89 ± 0.33 µM.

**Q.** What about the IC50 (PI3Kγ) of the same compound?
**A.** The IC50 was 5.04 ± 0.21 µM.

**Q.** What about the IC50 (PI3Kδ) of the same compound?
**A.** The IC50 was 5.49 ± 0.29 µM.

**Q.** And the “downregulation of AKT gene expression” value (AKT)?
**A.** Its value is 2.5 fold.

**Q.** What about the “downregulation of m-TOR gene expression” value (m-TOR) of the same compound?
**A.** Its value is 2.6 fold.

**Q.** And the “induced expression of P53 gene” value (P53)?
**A.** The value was 3.83 fold.

**Q.** And the “expression of BAX gene” value (BAX)?
**A.** Its value is 5.6 fold.

**Q.** And the “downregulation of BCl-2 gene” value (BCl-2)?
**A.** Its value is 0.30 fold.

**Q.** What about the “upregulation of caspase 3 gene” value (caspase 3) of the same compound?
**A.** Its value is 5.40 fold.

**Q.** What about the “upregulation of caspase 8 gene” value (caspase 8) of the same compound?
**A.** Its value is 2.96 fold.

**Q.** What about the “percentage of cells in G1 phase” value (PC-3 cells [2]) of the same compound?
**A.** Its value is 52.09%.

**Q.** And the “percentage of cells in G2/M phase” value (PC-3 cells [2])?
**A.** Its value is 5.8%.

**Q.** What about the “percentage of cells in S phase” value (PC-3 cells [2]) of the same compound?
**A.** Its value is 42.11%.

**Q.** And the “proportion of early apoptotic cells” value (PC-3 cells [3]; compound at IC50, lower right quadrant)?
**A.** Its value is 22.62%.

**Q.** And the “proportion of late apoptotic cells” value (PC-3 cells [3]; compound at IC50, upper right quadrant)?
**A.** The value was 13.33%.

**Q.** For `CCc1c(C)c2ccc(OCC(=O)NNC(=S)Nc3ccccc3)c(C)c2oc1=O` [Compound 6c, 2-(2-((3-Ethyl-4,8-dimethyl-2-oxo-2H-chromen-7-yl)oxy)acetyl)-N-phenylhydrazine-1-carbothioamide], which IC50 (MDA-MB-231) is on record?
**A.** Its IC50 is greater than 50 µM.

**Q.** Which IC50 (MDA-MB-231) does the source give for `CCc1c(C)c2ccc(OCc3nnc(S)n3N)c(C)c2oc1=O` [Compound 7, 7-((4-amino-5-mercapto-4H-1,2,4-triazol-3-yl)methoxy)-3-ethyl-4,8-dimethyl-2H-chromen-2-one] here?
**A.** The IC50 was greater than 50 µM.

**Q.** Which IC50 (MDA-MB-231) does the source give for `Cc1c(Cc2ccccc2)c(=O)oc2c(C)c(OCC(=O)NN=Cc3ccc(Cl)cc3)ccc12` [Compound 4d, 2-((3-Benzyl-4,8-dimethyl-2-oxo-2H-chromen-7-yl)oxy)-N'-(4-chlorobenzylidene)acetohydrazide] here?
**A.** The IC50 was greater than 50 µM.

**Q.** Which IC50 (PC-3) does the source give for “7-((amino-5-(isopropylthio)-4H-1,2,4-triazol-3-yl)methoxy)-3-ethyl-4,8-dimethyl-2H-chromen-2-one [Compound 8]” here?
**A.** The IC50 was greater than 50 µM.

**Q.** With `C=CCOc1ccc2c(C)c(CC)c(=O)oc2c1C` [Compound 9d, 7-(Allyloxy)-3-ethyl-4,8-dimethyl-2H-chromen-2-one] as the compound, how does the IC50 (MDA-MB-231) read?
**A.** Its IC50 is greater than 50 µM.
